Results as given in the EternaBench riboswitch data.

Tested on: MS2 coat protein
Assay: apparent Kd, MS2 coat protein; higher = weaker binding; RNA-MaP array; FMN 200 µM where present
Summary of the method: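 Designs were transcribed by stalled E. coli RNA polymerase on Illumina sequencing-chip clusters. They were titrated with SNAP-549-labelled MS2 coat protein from 0.7 or 1.5 nM, doubling to 3 µM, in 100 mM Tris-HCl pH 7.5, 80 mM KCl, 4 mM MgCl2, BSA, DTT, yeast tRNA and Tween-20, without and then with constant ligand. The apparent Kd is the median of filtered per-cluster fits after normalisation of green signal to red-channel RNA signal and control-cluster median Fmax.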

[1] = designed as: OFF switch for flavin mononucleotide, no ligand
[2] = ligand present: flavin mononucleotide, designed as: OFF switch for flavin mononucleotide
[3] = designed as: ON switch for flavin mononucleotide, no ligand
[4] = ligand present: flavin mononucleotide, designed as: ON switch for flavin mononucleotide

Row | Sequence | apparent Kd [1] [nM] | apparent Kd [2] [nM] | apparent Kd [3] [nM] | apparent Kd [4] [nM]
1 | AAGUUGACAGGAUAUACUUGGGCAACUUAUAUACUAAUAUAACAUGAGGAUCACCCAUGUAGAAGGGUCAGAAA | 54 | 72.5 |  | 
2 | AUGUUGAGCAGUGUAUUAAGAUCACAUGAGGAUCACCCAUGUAGAAGGCACGAGCUGAUCGCUCGUGAGGAUAUACAUCACUGC | 10.3 | 110 |  | 
3 | AUACAUGAGGAUCACCCAUGUUACUGGGUCUUAAUAGAUCGUAGAAGGAUGUUAUUAUAAAUUUCAUAGGAUAUACUAUUUUGU | 61.1 | 38.6 |  | 
4 | UGUUGGAGCGAGAAGGGACGAUGGGAAGCUGUAAGCUGGCACUGUAGACAUGAGGAUCACCCAUGUCAGGAUAUUGCCGAACUA | 5.98 | 10.2 |  | 
5 | AUGCUUCACACAGGAUAUACAUGAGGAUCACCCAUGUGUCCUAGGUAGCUGACACGAGCUACCCGGUAGAAGGGUGUGAAGCAU | 17 | 58.4 |  | 
6 | AAUAUAAGAGCUGGUAAAUAAAUCACAUGAGGAUCACCCAUGUAGGAUAUCAGCACGAUAAGUGCUGAGAAGGACAUCCAGCUC | 13.4 | 14.6 |  | 
7 | CAAUUGGCACAGAAGGGUGACAUGAGGAUCACCCAUGUAGCGUGGCUCUCAGGAGGAGCCACGCCACAGGAUAUGUGCGGGCAC |  |  | 33.2 | 63.2
8 | GCUGACGAUGUAGGAUAUCAGUAUAAUAAAUACUGAGAAGGACAUGAGGAUCACCCAUGUCUCCAACGUCAGCAGAGGAAACUC | 15.9 | 16.8 |  | 
9 | AAUUGGCUCGCGCAGGAUAUGGAUCAUUCCACAUGAGGAUCACCCAUGUUAAGGAGCCUUUGCAUCCAGAAGGGUGCUGGUCUUU |  |  | 41.2 | 14.6
10 | UGGGAUGGCUAGAAGGCUCCUUAUACUACAGGGAGAGGAUAUGGCACAUGAGGAUCACCCAUGUGUACCUGUAGGUGAUCCACA | 113 | 108 |  | 
11 | CUUUUGUGAGGAUAUCAGUAGUAUAUAAAUAAAAUUACUACUGAGAAGGCACAUGAGGAUCACCCAUGUUCCUC | 39.2 | 164 |  | 
12 | AGGAAACAUGAGGAUCACCCAUGUAAAAGGUGGGUAGGAUAUGCGAAAAGAAAAAGAAAAGCAGAAGGGCCAAGAA |  |  | 101 | 47.4
13 | AUGAGGUCAGGAUAUGCAUGGCGGGACUUGCGUCGUGGCGUGGAGAAGGGACAUGAGGAUCACCCAUGUGGAGG | 108 | 88.3 |  | 
14 | AACGCGUCAGGAUAUGCCAUAAAUUACGUAGUACGACCAUAGUAGAAGGGACAUGAGGAUCACCCAUGUGGGUA | 177 | 137 |  | 
15 | UCAAGUAUGUAGGAUAUGAUGUGAUUUUACAUAUCAGAAGGACGUACAUGAGGAUCACCCAUGUAACUUGCAUG | 112 | 42.2 |  | 
16 | CUUUUGUGAGGAUAUUAGUAGUAAAUAAAUAAAAUUACUUCUGAGAAGGCACAUGAGGAUCACCCAUGUUCCUC | 30.6 | 123 |  | 
17 | AUAGGUCAAGGAUAUACAUGAGGAUCACCCAUGUAAAUAACUCCAUCCAACUCCACAAGUAGAAGGUGAAAUAA | 17 | 16.5 |  | 
18 | CAAAUCUGAGGAUAUCGAUUUUUGUACAUGAGGAUCACCCAUGUCCUUUUUAUUAAAUCCCGAGAAGGCAGUGUAU | 27.1 | 31.2 |  | 
19 | GCACGGCAUGUAGGAUAUCGAGCUCCGGGAGCUCGAGAAGGACAUGAGGAUCACCCAUGUGCUCACAGUGAGUGAGUGCUGUGC | 19.7 | 38.8 |  | 
20 | GGUACUCAAAGAGUACCAAUACGAACAUGAGGAUCACCCAUGUAGGAUAUGCUCAAAACGGAGUAGCAGAAGGACAUGUGCCUA | 12.7 | 32.2 |  | 
21 | UUGGACGUCGUAUGAUAUGUAGGAUAUUCCUACAUGAGGAUCACCCAUGUUGACAUGGAAGAAGGACAGAAGGACGAUGUCCAU |  |  | 192 | 6.74

Row | Sequence | apparent Kd [1] [nM] | apparent Kd [2] [nM] | apparent Kd [3] [nM] | apparent Kd [4] [nM]
22 | GUAAACGAUCAGGAUAUAUCAAAUAAUAGCUUGAUAGAAGGGAUCACAUGAGGAUCACCCAUGUGAUCUUCUUU | 13.6 | 14.8 |  | 
23 | CUGCUGGAGCUUUGCUCUAGUCGUACAUGAGGAUCACCCAUGUAGGAUAUGGUAGGCUUUGCUUACUAGAAGGAUAGAGUGGUC | 76.4 | 32.8 |  | 
24 | CCAUCAGCGAACGAUACGAUUGGACAUGAGGAUCACCCAUGUAGAAGGACAGGAGAAUAACGGCUGUAGGAUAUACAUUUAGUG | 58.4 | 40.6 |  | 
25 | CAGCCCUGAGGAUAUCCACCCUCGUACAUGAGGAUCACCCAUGUCUCCCUCUGGGCUUUCGGAGAAGGCAGGUAUC | 69 | 58.5 |  | 
26 | GGCCAAGUCGAGAAGGCCGGUAGACAUGAGGAUCACCCAUGUAGUGCGUGGAGGAUAUUGAAUGGGUGGCGUAGGACCUGCGUU |  |  | 106 | 18.6
27 | UGUUAUAGAGGAUAUGCGUGAAUAUAGAUUCAUGGAAAUUUACAUGAGGAUCACCCAUGUAGAAGGCUGUGAUU | 14.4 | 15.3 |  | 
28 | GGGACCUACGAGAAGGGCUACAUGAGGAUCACCCAUGUAAAUCUUCGGGUGGCAGGAUAUCGGCGGCUACAGGAGGGCCAGGUC |  | 38.3 |  | 
29 | CAUGUCCUCACAGGAUAUGCACCACUUUGUGGUGCAGAAGGGUGGAUACAUGAGGAUCACCCAUGUGGACAUGAUAUAUUUAAG |  |  | 708 | 58.4
30 | CGCUAAGAGAACGAUACGAAUAGACAUGAGGAUCACCCAUGUAGAAGGACAACGGAAUAAACGUUGUAGGAUAUACAUUUAGCG | 17.4 | 45.3 |  | 
31 | CGCCUCAGUUCAGGAUAUGUAUGGGUCUAACGAACAGAAGGGAACAUGAGGAUCACCCAUGUAAAUAGGGCCAAAGGCUAGAUC | 41.7 | 175 |  | 
32 | UGUUGUAUUACAGGAUAUCUAUUAUAUUUAUUUAGAGAAGGGUAUUCACAUGAGGAUCACCCAUGUAUAUACGAGGAAGUUGUG |  |  | 49.6 | 55.1
33 | AUGCUAGUGUGAGGAUAUUAACAUGAGGAUCACCCAUGUUGGAAGUACAUGACAUGAGGUACAUUUAAGAAGGUACAUUAGCAU | 69 | 77.1 |  | 
34 | AUUGAUGUUGAGGAUAUGCUUUUAUUUAUAAUAGCAGAAGGCGAUACAUGAGGAUCACCCAUGUUCAUGGUAGU | 62.2 | 67 |  | 
35 | UUAUUAAGUGUGAGGAUAUGCUGGUCCUUGGAUCAGCAGAAGGCACAUGAGGAUCACCCAUGUACAUUAUUUUA | 35 | 247 |  | 
36 | GCGGAGAUACAGAAGGGAUAAGCCCUGGGCUAAUCAGGAUAUGUACGACGCAUCGUACAUGAGGAUCACCCAUGUAGCCGCUUG |  |  | 483 | 85.6
37 | GUCAGCUCGUGAGGAUAUACAACUCUGCUUCGGCAGUGUAUUAAGAUCACAUGAGGAUCACCCAUGUAGAAGGCACGAGCUGAU | 11.5 | 178 |  | 
38 | CUGAUGUGAGGAUAUCAACGCCAUGUCUUUGACAUGGCGCAUGAGAAGGCACAUGAGGAUCACCCAUGUUCUUC | 36 | 640 |  | 
39 | AUCAUGUAAGGAUAUCUUACAUGUGACUUCGGUCACUGUCAAGAGAAGGUACAUGAGGAUCACCCAUGUAUGAC | 14.7 | 19 |  | 
40 | AAAAAGUGAGGAUAUGCUUUUAUUUAUUAUUAUUAUUAUUUGCAGAAGGCACAUGAGGAUCACCCAUGUAAGAA | 31.7 | 24.9 |  | 
41 | AUACAUGAGGAUCACCCAUGUAAUUAAUUAACUAGUAAGAUCUAGGAUAUCAGCUCGUUUAGAGCUGAGAAGGAGAUCACAUGU |  |  | 36.8 | 15.6
42 | UCAAUUGCGUAGGAUAUACGGGCGCAGGCUAGAGUAGAAGGACGCACAUGAGGAUCACCCAUGUGGGUACCGAU | 17.7 | 114 |  | 
